This note sets out measurements from paper PMC6718129 (Drug Design, Development and Therapy, 2019).

Test [1] has as its system phosphorylated Rb protein in A-549 cell line. The test can be described thus: Rb phosphorylation by quantitative immunofluorescence. It counts as cell-based, human. The note with it: A-549, dose-response. In a few lines: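 A-549 cells were treated with vehicle or test compound (less than 100 µM down to 50 nM) for 24 or 48 hr. Nuclear phospho-Rb was measured by immunofluorescence, and total DNA content per cell gave the cell-cycle phase. Automated image analysis quantified P-Rb changes as dose–response curves, from which IC50 values were taken.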

Another test concerns A-549 cell line. Nature of the test: Cell cycle distribution by total DNA content. The class given is cell-based, human. The note with it: A-549, 24 and 48 hrs. In a few lines: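 A-549 cells treated 24 or 48 hr over a range from below 100 µM down to 50 nM, alongside a reference drug. Total DNA content per cell was quantified to assign cell cycle phase, together with immunofluorescent imaging of nuclear phosphorylated Rb. Automated image analysis quantified changes, and IC50 values were taken from dose–response curves.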

With `CCN(CC)CCNC(=O)c1c(C)[nH]c(/C=C2\C(=O)Nc3ccc(F)cc32)c1C` [Sunitinib], the “levels of phosphorylated Rb protein (immunofluorescence)” value in test [1] was “substantially reduced the extent of phosphorylated Rb protein in a dose-dependent fashion”. Besides, the Cell cycle influences result in the test with A-549 cell line is listed as “increase in the percentage of cells in the S or G2/M phases of the cell cycle, with a concomitant reduction in the G1 phase”.
